{"source": "ChEMBL document CHEMBL5120908", "about": "“Diterpenoid Constituents of Psiadia punctulata and Evaluation of Their Antimicrobial Activity” (2022)", "key": {"Streptococcus mutans [1]": {"test_system": "Streptococcus mutans", "assay": "Antibacterial activity against Streptococcus mutans ATCC 25175 assessed as inhibition of efflux pump by measuring […] in accumulation of ethidium bromide at 0.6 ug/ml and measured after 60 mins by fluorescence assay", "assay_type": "functional, organism-based", "details": "dose 0.6 µg/ml", "outline": "(§1)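 EtBr accumulation in S. mutans grown overnight in BHI at 37 °C. Cells were washed twice and resuspended in PBS at OD600 0.6 with 0.4% glucose and 2 μg/mL EtBr (final). Psiadin was tested at 25 and 50 μg/mL, chlorhexidine at 0.6 μg/mL, and psiadin combined with chlorhexidine. DMSO and MeOH (0.5% each) served as negative controls. Fluorescence (ex 525/em 605 nm) was read every 60 s for 60 min at 37 °C.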"}, "Staphylococcus aureus [2]": {"test_system": "Staphylococcus aureus", "assay": "Antibacterial activity against Staphylococcus aureus ATCC 23235 incubated for 48 hrs by checkerboard assay", "assay_type": "functional", "outline": "(§2)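 Checkerboard: psiadin at 0, 25, 50, 100, 200 μg/mL crossed with chlorhexidine at 5, 2.5, 1.25, 0.6, 0.3, 0 μg/mL. Broth microdilution MIC was read as the lowest concentration with no visible growth (A600). L. plantarum grew in MRS and T. denticola in BHI, both anaerobic at 37 °C. S. aureus and S. mutans grew in aerobic BHI at 37 °C. FIC index calculated from combination versus single-agent MICs.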"}, "Streptococcus mutans [3]": {"test_system": "Streptococcus mutans", "assay": "Antibacterial activity against Streptococcus mutans ATCC 25175 incubated for 48 hrs by checkerboard assay", "assay_type": "functional", "outline": "as §2"}, "[4]": {"test_system": "Lactiplantibacillus plantarum", "assay": "Antibacterial activity against Lactobacillus plantarum ATCC 8014 incubated for 48 hrs by checkerboard assay", "assay_type": "functional", "outline": "as §2"}, "Treponema denticola [5]": {"test_system": "Treponema denticola", "assay": "Antibacterial activity against Treponema denticola ATCC 35405 incubated for 48 hrs by checkerboard assay", "assay_type": "functional", "outline": "as §2"}, "Staphylococcus aureus [6]": {"test_system": "Staphylococcus aureus", "assay": "Antibacterial activity against Staphylococcus aureus ATCC 23235 incubated for 48 hrs by spectrophotometric analysis", "assay_type": "functional"}, "Streptococcus mutans [7]": {"test_system": "Streptococcus mutans", "assay": "Antibacterial activity against Streptococcus mutans ATCC 25175 incubated for 48 hrs by spectrophotometric analysis", "assay_type": "functional"}, "Treponema denticola [8]": {"test_system": "Treponema denticola", "assay": "Antibacterial activity against Treponema denticola ATCC 35405 incubated for 48 hrs by spectrophotometric analysis", "assay_type": "functional", "outline": "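Broth microdilution MIC: fractions tested at 20–200 μg/mL and pure compounds at 10–200 μg/mL, each with 0.5 × 10^5 CFU/mL inoculum. S. aureus and S. mutans grew aerobically in BHI at 37 °C for 24 h. T. denticola grew anaerobically in BHI at 37 °C for 48 h. Read by A600. MIC is the lowest concentration inhibiting visible growth. Blank and DMSO vehicle controls were included; triplicate.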"}, "Staphylococcus aureus [9]": {"test_system": "Staphylococcus aureus", "assay": "Potentiation of antimicrobial activity against Staphylococcus aureus ATCC 23235 assessed as chlorhexidine MIC at 25 ug/ml incubated for 48 hrs by checkerboard assay", "assay_type": "functional", "details": "dose 25 µg/ml", "outline": "as §2"}, "Streptococcus mutans [10]": {"test_system": "Streptococcus mutans", "assay": "Potentiation of antimicrobial activity against Streptococcus mutans ATCC 25175 assessed as chlorhexidine MIC at 25 ug/ml incubated for 48 hrs by checkerboard assay", "assay_type": "functional", "details": "dose 25 µg/ml", "outline": "as §2"}, "[11]": {"test_system": "Lactiplantibacillus plantarum", "assay": "Potentiation of antimicrobial activity against Lactobacillus plantarum ATCC 8014 assessed as chlorhexidine MIC at 25 ug/ml incubated for 48 hrs by checkerboard assay", "assay_type": "functional", "details": "dose 25 µg/ml", "outline": "as §2"}, "Treponema denticola [12]": {"test_system": "Treponema denticola", "assay": "Potentiation of antimicrobial activity against Treponema denticola ATCC 35405 assessed as chlorhexidine MIC at 25 ug/ml incubated for 48 hrs by checkerboard assay", "assay_type": "functional", "details": "dose 25 µg/ml", "outline": "as §2"}, "Staphylococcus aureus [13]": {"test_system": "Staphylococcus aureus", "assay": "Potentiation of antimicrobial activity against Staphylococcus aureus ATCC 23235 assessed as chlorhexidine MIC at 50 ug/ml incubated for 48 hrs by checkerboard assay", "assay_type": "functional", "details": "dose 50 µg/ml", "outline": "as §2"}, "Streptococcus mutans [14]": {"test_system": "Streptococcus mutans", "assay": "Potentiation of antimicrobial activity against Streptococcus mutans ATCC 25175 assessed as chlorhexidine MIC at 50 ug/ml incubated for 48 hrs by checkerboard assay", "assay_type": "functional", "details": "dose 50 µg/ml", "outline": "as §2"}, "[15]": {"test_system": "Lactiplantibacillus plantarum", "assay": "Potentiation of antimicrobial activity against Lactobacillus plantarum ATCC 8014 assessed as chlorhexidine MIC at 50 ug/ml incubated for 48 hrs by checkerboard assay", "assay_type": "functional", "details": "dose 50 µg/ml", "outline": "as §2"}, "Treponema denticola [16]": {"test_system": "Treponema denticola", "assay": "Potentiation of antimicrobial activity against Treponema denticola ATCC 35405 assessed as chlorhexidine MIC at 50 ug/ml incubated for 48 hrs by checkerboard assay", "assay_type": "functional", "details": "dose 50 µg/ml", "outline": "as §2"}, "Staphylococcus aureus [17]": {"test_system": "Staphylococcus aureus", "assay": "Potentiation of antimicrobial activity against Staphylococcus aureus ATCC 23235 assessed as chlorhexidine MIC at 100 ug/ml incubated for 48 hrs by checkerboard assay", "assay_type": "functional", "details": "dose 100 µg/ml", "outline": "as §2"}, "Streptococcus mutans [18]": {"test_system": "Streptococcus mutans", "assay": "Potentiation of antimicrobial activity against Streptococcus mutans ATCC 25175 assessed as chlorhexidine MIC at 100 ug/ml incubated for 48 hrs by checkerboard assay", "assay_type": "functional", "details": "dose 100 µg/ml", "outline": "as §2"}, "[19]": {"test_system": "Lactiplantibacillus plantarum", "assay": "Potentiation of antimicrobial activity against Lactobacillus plantarum ATCC 8014 assessed as chlorhexidine MIC at 100 ug/ml incubated for 48 hrs by checkerboard assay", "assay_type": "functional", "details": "dose 100 µg/ml", "outline": "as §2"}, "Treponema denticola [20]": {"test_system": "Treponema denticola", "assay": "Potentiation of antimicrobial activity against Treponema denticola ATCC 35405 assessed as chlorhexidine MIC at 100 ug/ml incubated for 48 hrs by checkerboard assay", "assay_type": "functional", "details": "dose 100 µg/ml", "outline": "as §2"}, "Staphylococcus aureus [21]": {"test_system": "Staphylococcus aureus", "assay": "Potentiation of antimicrobial activity against Staphylococcus aureus ATCC 23235 assessed as chlorhexidine MIC at 200 ug/ml incubated for 48 hrs by checkerboard assay", "assay_type": "functional", "details": "dose 200 µg/ml", "outline": "as §2"}, "Streptococcus mutans [22]": {"test_system": "Streptococcus mutans", "assay": "Potentiation of antimicrobial activity against Streptococcus mutans ATCC 25175 assessed as chlorhexidine MIC at 200 ug/ml incubated for 48 hrs by checkerboard assay", "assay_type": "functional", "details": "dose 200 µg/ml", "outline": "as §2"}, "[23]": {"test_system": "Lactiplantibacillus plantarum", "assay": "Potentiation of antimicrobial activity against Lactobacillus plantarum ATCC 8014 assessed as chlorhexidine MIC at 200 ug/ml incubated for 48 hrs by checkerboard assay", "assay_type": "functional", "details": "dose 200 µg/ml", "outline": "as §2"}, "Treponema denticola [24]": {"test_system": "Treponema denticola", "assay": "Potentiation of antimicrobial activity against Treponema denticola ATCC 35405 assessed as chlorhexidine MIC at 200 ug/ml incubated for 48 hrs by checkerboard assay", "assay_type": "functional", "details": "dose 200 µg/ml", "outline": "as §2"}, "Staphylococcus aureus [25]": {"test_system": "Staphylococcus aureus", "assay": "Synergistic antimicrobial activity against Staphylococcus aureus ATCC 23235 assessed as fractional inhibitory concentration at 50 ug/ml incubated for 48 hrs in presence of chlorhexidine by checkerboard assay", "assay_type": "functional", "details": "dose 50 µg/ml", "outline": "as §2"}, "Staphylococcus aureus [26]": {"test_system": "Staphylococcus aureus", "assay": "Synergistic antimicrobial activity against Staphylococcus aureus ATCC 23235 assessed as fractional inhibitory concentration at 25 ug/ml incubated for 48 hrs in presence of chlorhexidine by checkerboard assay", "assay_type": "functional", "details": "dose 25 µg/ml", "outline": "as §2"}, "Streptococcus mutans [27]": {"test_system": "Streptococcus mutans", "assay": "Antibacterial activity against Streptococcus mutans ATCC 25175 assessed as inhibition of efflux pump by measuring increase in accumulation of ethidium bromide at 25 to 50 ug/ml and measured after 60 mins by fluorescence assay", "assay_type": "functional, organism-based", "details": "dose 25-50 µg/ml, DDE = dose-dependent effect", "outline": "as §1"}, "Streptococcus mutans [28]": {"test_system": "Streptococcus mutans", "assay": "Antibacterial activity against Streptococcus mutans ATCC 25175 assessed as inhibition of efflux pump by measuring increase in accumulation of ethidium bromide at 50 ug/ml and measured after 60 mins in presence of chlorhexidine by fluorescence assay", "assay_type": "functional, organism-based", "details": "dose 50.0 µg/ml", "outline": "as §1"}, "Streptococcus mutans [29]": {"test_system": "Streptococcus mutans", "assay": "Synergistic antimicrobial activity against Streptococcus mutans ATCC 25175 assessed as fractional inhibitory concentration incubated for 48 hrs in presence of chlorhexidine by checkerboard assay", "assay_type": "functional", "details": "time 24 hrs; in the assay text read “24 hrs” for “48 hrs”", "outline": "as §2"}, "Streptococcus mutans [30]": {"test_system": "Streptococcus mutans", "assay": "Antibiofilm activity against Streptococcus mutans ATCC 25175 at 50 to 100 ug/ml measured after 24 hrs by crystal violet staining method", "details": "dose 50-100 µg/ml"}}, "note": "Calls of active or inactive are those of the source. The rule behind the calls is not given here.", "data": [{"compound": "N=C(NCCCCCCNC(=N)NC(=N)Nc1ccc(Cl)cc1)NC(=N)Nc1ccc(Cl)cc1", "note": "[CHLORHEXIDINE]", "values": [{"measurement": "Activity", "setting": "Streptococcus mutans [1]", "value": "Active"}, {"measurement": "MIC", "setting": "Staphylococcus aureus [2]", "value": 2.5, "unit": "µg/mL"}, {"measurement": "MIC", "setting": "Streptococcus mutans [3]", "value": 1.25, "unit": "µg/mL"}, {"measurement": "MIC", "setting": "[4]", "value": 10, "unit": "µg/mL"}, {"measurement": "MIC", "setting": "Treponema denticola [5]", "value": 2.2, "unit": "µg/mL"}]}, {"compound": "C=C1C[C@]23CC[C@@H]4C(CO)(CO)CC(=O)C[C@@]4(C)[C@@H]2CC[C@H]1C3", "values": [{"measurement": "MIC", "setting": "Staphylococcus aureus [6]", "value": 125, "unit": "µg/mL"}, {"measurement": "MIC", "setting": "Streptococcus mutans [7]", "value": 140, "unit": "µg/mL"}, {"measurement": "MIC", "setting": "Treponema denticola [8]", "value": 100, "unit": "µg/mL"}, {"measurement": "MIC", "setting": "Staphylococcus aureus [9]", "value": 1.25, "unit": "µg/mL"}, {"measurement": "MIC", "setting": "Streptococcus mutans [10]", "value": 1.25, "unit": "µg/mL"}, {"measurement": "MIC", "setting": "[11]", "value": 10, "unit": "µg/mL"}, {"measurement": "MIC", "setting": "Treponema denticola [12]", "value": 2.5, "unit": "µg/mL"}, {"measurement": "MIC", "setting": "Staphylococcus aureus [13]", "value": 1.25, "unit": "µg/mL"}, {"measurement": "MIC", "setting": "Streptococcus mutans [14]", "value": 0.6, "unit": "µg/mL"}, {"measurement": "MIC", "setting": "[15]", "value": 10, "unit": "µg/mL"}, {"measurement": "MIC", "setting": "Treponema denticola [16]", "value": 2.5, "unit": "µg/mL"}, {"measurement": "MIC", "setting": "Staphylococcus aureus [17]", "value": 0.6, "unit": "µg/mL"}, {"measurement": "MIC", "setting": "Streptococcus mutans [18]", "value": 0.6, "unit": "µg/mL"}, {"measurement": "MIC", "setting": "[19]", "value": 10, "unit": "µg/mL"}, {"measurement": "MIC", "setting": "Treponema denticola [20]", "value": 2.5, "unit": "µg/mL"}, {"measurement": "MIC", "setting": "Staphylococcus aureus [21]", "value": 0.3, "unit": "µg/mL"}, {"measurement": "MIC", "setting": "Streptococcus mutans [22]", "value": 0.3, "unit": "µg/mL"}, {"measurement": "MIC", "setting": "[23]", "value": 2.5, "unit": "µg/mL"}, {"measurement": "MIC", "setting": "Treponema denticola [24]", "value": 1.25, "unit": "µg/mL"}, {"measurement": "FIC", "setting": "Staphylococcus aureus [25]", "value": 0.9}, {"measurement": "FIC", "setting": "Staphylococcus aureus [26]", "value": 0.7}, {"measurement": "Activity", "setting": "Streptococcus mutans [27]", "value": "Dde"}, {"measurement": "Activity", "setting": "Streptococcus mutans [28]", "value": "Active"}, {"measurement": "FIC", "setting": "Streptococcus mutans [29]", "value": 0.85}, {"measurement": "Activity", "setting": "Streptococcus mutans [30]", "value": "Active"}]}, {"compound": "COc1c(OC)c(O)c2c(=O)cc(-c3ccc(O)cc3)oc2c1OC", "note": "[XANTHOMICROL]", "values": [{"measurement": "MIC", "setting": "Staphylococcus aureus [6]", "value": "> 250", "unit": "µg/mL"}, {"measurement": "MIC", "setting": "Streptococcus mutans [7]", "value": 180, "unit": "µg/mL"}, {"measurement": "MIC", "setting": "Treponema denticola [8]", "value": 200, "unit": "µg/mL"}]}]}
